Mdm2 MdmX PPI – inhibitors of human Mdm2-MdmX association, primary screen, cell-based, luminescence, split luciferase, SaOS-2, uHTS | Protein Mdm4 (Homo sapiens) + E3 ubiquitin-protein ligase Mdm2 (Homo sapiens), … | SaOS-2 split-luciferase Mdm2/MdmX complementation | inhibition, % at 8 µM | 330,000 tested, 3% active | AID 485346, 2010;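 active = inhibition of at least 50% at 8 µM in the primary screen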
UPR XBP1 act – activators of adaptive XBP1 UPR arm, primary screen, cell-based, CHO-XBP1 luciferase reporter, luminescence, uHTS. IRE1-XBP1 UPR activation; percent of tunicamycin response, DMSO as zero. activation, % at 20 µM. 330,000 tested, 0.33% active. AID 463104, 2010;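 active = versus positive control, 20 µM dose yields 30% or more activation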;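 also: 100% = tunicamycin at 10 µg/mL and 0% = DMSO only wells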
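Material: CHO-XBP1 cells stably carrying IRE1-XBP1-driven luciferase reporter / Amount: 1000 cells per well / Compound: 20 µM, 1% DMSO / Times: 6 h treatment, 37 °C / Detection: luciferase luminescence / Measure: % activation of reporter signal versus tunicamycin and DMSO controls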
UPR CHOP act – activators of apoptotic CHOP UPR arm, primary screen, cell-based, CHO-CHOP luciferase reporter, luminescence, uHTS; UPR activation; percent of tunicamycin response over DMSO baseline; activation, % at 10 µM; 330,000 tested, 0.34% active; AID 449763, 2010;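 active = at 10 µM dose, activation of 40% or more, normalized to positive control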;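 also: 100% = tunicamycin at 10 µg/mL and 0% = DMSO alone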
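Dosing – one dose, 10 µM in 0.5% DMSO · System – CHO-CHOP cells, stable luciferase reporter of PERK-eIF2a-CHOP signalling · Input – 500 cells/well · Control set – tunicamycin 10 µg/mL final as positive, DMSO-only wells as negative · Timing – 6 h compound treatment, 37 °C · Measure – % activation vs tunicamycin · Technique – luminescence read with Steady-Glo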
UBC13 polyUb – UBC13 polyubiquitin chain formation inhibitors, primary screen, biochemical, TR-FRET, uHTS. Ubiquitin-conjugating enzyme E2 N (Homo sapiens), P61088. inhibition, % at 20 µM. 330,000 tested, 0.47% active. AID 485273, 2010; in the data active = inhibition above about 45%, passing the limit was not always enough
Apaf1 inhib – inhibitors of human Apaf-1 apoptosome, primary screen, biochemical, DEVD-Rh110 fluorescence, uHTS. 330,000 tested, 0.71% active. Apoptotic protease-activating factor 1 (Homo sapiens), O14727. reconstituted apoptosome caspase-3 activity. inhibition, % at 20 µM; active = inhibition of at least 40% at 20 µM;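 also: plate controls were DMSO wells for no effect and DEVD-CHO caspase inhibitor wells for full effect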
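System: reconstituted apoptosome with Apaf-1, cytochrome c, caspase-9, procaspase-3, dATP; Signal: Rh110 fluorescence intensity; Schedule: 30 min compound preincubation, 50 min activation, room temperature; Reagent: cytochrome c trigger plus (Z-DEVD)2-Rh110 caspase-3 substrate.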
Mdm2-MdmX conf – Mdm2-MdmX complex disruptors, retested hits, confirmation, luminescence, single concentration; inhibition, % at 8 µM; shares compounds with Mdm2 MdmX PPI; 10,000 tested, 55% active; Mdm2-MdmX binding, luminescent assay; AID 489028, 2010; in the data active = inhibition above about 40%
FLuc counter – full-length luciferase signal inhibition, confirmation, counter-screen for Mdm2/MdmX interaction inhibitor project, cell-based, single concentration, SaOS-2; 6,200 tested, 77% active; shares compounds with Mdm2 MdmX PPI; inhibition, % at 8 µM; SaOS-2 full-length luciferase counterscreen, luminescence; AID 504607, 2011;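 active = mean inhibition at 8 µM reaching about 37%, which flags the compound as non-specific, limit read from the data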;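 also: p53-null SaOS-2 cells with luciferase driven by a doxycycline-inducible promoter; compound on cells about two nights before reading with doxycycline added after day one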
* marks the source's active call; other numbers are inactive results; · = no result shown. Compounds with a hit are over-represented: about 4.1% of the library has one in this group of screens.

SMILES	Mdm2 MdmX PPI	UPR XBP1 act	UPR CHOP act	UBC13 polyUb	Apaf1 inhib	Mdm2-MdmX conf	others
C#CCOCCOCCOCCNc1nc(N2CCN(C(=O)[C@H](CCC(=O)O)n3cc(C(N)CC(C)C)nn3)CC2)nc(N2CCN(C(=O)[C@H](Cc3cc4ccccc4[nH]3)n3cc(C(N)CC(C)C)nn3)CC2)n1 (stereo partly specified)	15	0	1	2	-3	·
c1ccc2c(c1)CCc1ccccc1C2=C1CCNCC1	67*	-1	2	17	-9	49*	FLuc counter=73*
CN1CCN(c2nc(-c3ccc(Cl)cc3)nc3ccccc23)CC1	31	9	2	10	13	·
Cc1nccn1-c1cc(C(C)(C)C)nc2c(-c3ccccc3)cnn12	10	0	2	-1	30	·
CCN(c1ccccc1)S(=O)(=O)c1ccc(Cl)c(NC(=O)c2ccc(=O)[nH]n2)c1	53*	-3	0	-5	2	-3
CC1=NN(C(N)=S)C(=O)C1N=Nc1cccc(Cl)c1C (stereo unspecified)	-51	-2	1	-25	-15	·
CN(C)S(=O)(=O)c1ccc(N2C(=O)CC2(/C=C/c2ccccc2)C(=O)NC2CCCC2)cc1 (stereo unspecified)	15	-1	5	-2	5	·
O=C(CCc1nnc2n(Cc3ccc(F)cc3)c(=O)c3ccccc3n12)N1CCN(c2ccccn2)CC1	22	-4	3	6	12	·
Cc1csc(Nc2nc(N)c(C(=O)Nc3cc(Cl)ccc3F)o2)n1	55*	-2	2	0	14	9
CC(C)Cc1ccc(C(C)C(N)=NCCc2ccccc2)cc1 (stereo unspecified)	81*	-2	1	23	7	72*	FLuc counter=48*
COc1ccc2c(c1)OC[C@H]1[C@H]2N2C(=O)c3ccccc3NC(=O)[C@@]2(C)[C@H]1c1ccccc1	50*	-4	1	-1	17	36	FLuc counter=54*
COC(=O)[C@H](CC(C)C)NC(=O)c1cc2c(cn1)[nH]c1ccccc12	9	-1	-1	15	7	·
Cc1ccc(CN2CC(C(=O)Nc3ccncc3)CC2=O)cc1 (stereo unspecified)	1	0	-1	-2	0	·
O=C(N/N=C/c1sc(=O)n(Cc2ccc(Br)cc2)c1Cl)c1ccco1	59*	-5	3	-25	17	3
O=C(Nc1ccc(NC(=S)NC(=O)C(c2ccccc2)c2ccccc2)cc1)c1ccccc1	51*	-4	1	-15	-2	49*	FLuc counter=42*
Cc1cc(/C=N/NC(=O)c2ccncc2)c(C)n1-c1ccccc1	-7	10	5	-15	1	·
COc1ccc2cc3c(N)nn(C(=O)c4ccccc4Cl)c3nc2c1	93*	-1	-4	-16	4	93*	FLuc counter=51*
CCS(=O)(=O)c1nnnn1-c1ccccc1S(C)(=O)=O	60*	-3	-1	6	-4	63*	FLuc counter=34
Cc1nn(C)c(C)c1S(=O)(=O)N(CC(=O)N1CCc2ccccc21)c1ccc(C(C)C)cc1	63*	-4	0	14	21	24
N=c1n(Cc2ccccc2)c2ccccc2n1Cc1ccccc1	44	0	-1	24	13	·
CCOC(=O)C(C)/C(C)=N/NC(=O)c1cc2ccccc2cc1O (stereo unspecified)	82*	0	3	2	6	81*	FLuc counter=56*
O=C(NCCOc1ccccc1)c1cccc2c1C(=O)c1ccc(Cl)cc1S2(=O)=O	16	1	5	1	11	·
COc1cc(OC)c(NC(=O)c2ccccc2F)cc1Cl	-1	0	3	14	-6	·
O=C(NC(Nc1nc2ccc([N+](=O)[O-])cc2s1)(C(F)(F)F)C(F)(F)F)c1ccccc1Cl	100*	-1	25	-22	10	100*	FLuc counter=15
CN1CCN(c2ccccc2NC(=O)c2ccc(-c3ccc(Cl)cc3Cl)o2)CC1	56*	2	2	32	14	52*	FLuc counter=86*
SMILES	Mdm2 MdmX PPI	UPR XBP1 act	UPR CHOP act	UBC13 polyUb	Apaf1 inhib	Mdm2-MdmX conf	others
O=C(Cn1c(=O)n(-c2ccccc2)c(=O)c2oc3ccccc3c21)Nc1ccccc1	28	1	1	-3	1	·
O=C(/C=C/c1ccc(Cl)c([N+](=O)[O-])c1)Nc1ccc(N2CCCC2)c(Cl)c1	42	9	5	-13	7	·
Cc1cc(Nc2ccc([N+](=O)[O-])cc2)c2ccccc2n1	93*	0	0	-6	-2	70*	FLuc counter=55*
CCn1c2ccccc2c2cc(/C=N/n3c(C)nnc3C)ccc21	60*	3	-1	13	-9	-7
COC(=O)C1=C(N)Oc2cc(C)n(CC3CCCO3)c(=O)c2C1c1ccccc1OC (stereo unspecified)	9	-9	0	9	-3	·
O=C(NNc1c2ccccc2nc2ccccc12)c1ccc(Cl)cc1	87*	0	4	-120	15	67*	FLuc counter=43*
Cc1nc(C(=O)N2CCC(n3nccc3NC(=O)Nc3ccccc3Cl)CC2)cs1	24	-3	-1	-2	2	·
CC(=O)Nc1ccc(SCC(=O)c2cc(C)n(-c3ccccc3)c2C)cc1	65*	-6	-3	8	13	79*	FLuc counter=94*
N#Cc1ccccc1OCC(=O)NCCNC(=O)COc1ccccc1C#N	17	-1	1	0	3	·
CN1CCN(CCCc2c3c(cc4c2CCC4)CCC3)CC1	19	1	0	22	0	·
CCN(CC)CCCNC(=O)c1cc2c(-c3ccc(Cl)cc3)nn(C)c2s1	64*	-1	3	39	38	21
COc1ccc(C(=O)n2nc(-c3ccc(OC)cc3)nc2N)cc1	-13	1	-1	15	2	·
